An excerpt weighted towards active compounds, which were near 2.5% of everything screened.
SENP6 inh = blocks the human protease SENP6; Recombinant SENP6 catalytic domain, aminoluciferin luminescence; inhibition, % at 10 µM; 330,000 tested, 1.8% active; AID 2599;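 active means inhibition above about 50% at the single tested dose, limit read from the data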;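 further: plate controls were DMSO wells with enzyme for no effect and DMSO wells lacking enzyme for full effect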
Target sequence (Q9GZR1 628-1112 limits assumed): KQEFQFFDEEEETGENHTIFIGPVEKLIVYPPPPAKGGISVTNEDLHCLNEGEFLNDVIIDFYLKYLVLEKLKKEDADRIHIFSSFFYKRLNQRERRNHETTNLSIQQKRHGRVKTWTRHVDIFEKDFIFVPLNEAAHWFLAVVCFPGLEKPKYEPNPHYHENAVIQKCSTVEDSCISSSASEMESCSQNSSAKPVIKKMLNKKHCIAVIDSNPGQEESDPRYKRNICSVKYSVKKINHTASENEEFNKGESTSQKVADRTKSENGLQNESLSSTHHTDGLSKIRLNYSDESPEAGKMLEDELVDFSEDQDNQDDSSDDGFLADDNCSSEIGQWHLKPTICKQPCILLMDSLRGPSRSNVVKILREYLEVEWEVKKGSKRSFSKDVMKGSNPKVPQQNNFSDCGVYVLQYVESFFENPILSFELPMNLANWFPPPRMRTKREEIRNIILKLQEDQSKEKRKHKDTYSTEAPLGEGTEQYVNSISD
SENP7 block = inhibitors of human SENP7 protease | recombinant SENP7, Z-RLRGG-aminoluciferin luminescence, 40 min | inhibition, % at 5 µM | 330,000 tested, 1.5% active | AID 434973;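 active means inhibition above about 50% at the single test dose, limit read from the data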;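 further: plate controls were DMSO with enzyme for no effect and no enzyme buffer wells for full effect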
SENP1 inh = SENP1 (human) catalytic domain inhibition; recombinant SENP1 catalytic domain, CyPet-SUMO1-YPet FRET cleavage; inhibition, % at 10 µM; 360,000 tested, 0.21% active;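 active means inhibition at least 30% at 10 µM, raw YFP signal under a set limit, fluorescence ratio 0.5 to 1.5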;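 further: 0% = enzyme with DMSO and 100% = no enzyme wells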
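Assay system: hSENP1 catalytic domain, recombinant. Amount: SENP1 enzyme, 20 pM final. Schedule: 50 min reaction, RT, dark. Technique: FRET, CFP and YFP emission. Control set: no-enzyme wells low, DMSO-plus-enzyme wells high control.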
SENP8 block-1 = SENP8 protease inhibition | inhibition, % at 10 µM | Q96LD8 | purified SENP8, Z-RLRGG-aminoluciferin cleavage, luminescence | 330,000 tested, 1.2% active; in the data active means inhibition above about 50%
SENP8 block-2 = SENP8 (human) protease inhibition; AID 602440; Q96LD8; inhibition, % at 20 µM; 360,000 tested, 0.64% active; recombinant SENP8, Nedd8 substrate fluorescence; in the data active means inhibition mostly above about 40%, no sharp cut-off; inactive means mostly below about 27%
SENP8 conf = human SENP8 inhibition, confirmed. shares compounds with SENP7 block. 6,200 tested, 40% active. Recombinant SENP8, Z-RLRGG-aminoluciferin luminescence, 60 min. inhibition, % at 12.5 µM;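 active means mean inhibition across replicates above about 50%, limit read from the data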
SENP6 conf = confirmation of human SENP6 protease inhibitors; recombinant SENP6, Z-RLRGG-aminoluciferin luminescence; inhibition, % at 12.5 µM; AID 488915; 6,200 tested, 58% active; shares compounds with SENP7 block
SENP7 conf = human SENP7 inhibition, confirmed; shares compounds with SENP7 block; recombinant SENP7, Z-RLRGG-aminoluciferin luminescence, 40 min; inhibition, % at 12.5 µM; 6,200 tested, 69% active; AID 488917
Casp3 SENP sel = caspase-3 inhibition (SENP selectivity assay); shares compounds with SENP7 block; purified caspase-3, Z-DEVD-aminoluciferin luminescence, 60 min; inhibition, % at 12.5 µM; 6,200 tested, 60% active;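 active means mean inhibition above about 50%, limit read from the data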;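 further: plate controls were enzyme with DMSO for no effect and wells without caspase-3 for full effect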
Luc interf = luminescence interference (SENP counter-screen); shares compounds with SENP7 block; Pre-incubated SENP8/Z-RLRGG-aminoluciferin, luciferase luminescence interference; inhibition, % at 12.5 µM; 6,200 tested, 39% active; AID 488919;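 active means mean inhibition above about 50% when retested at one dose, limit read from the data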;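 further: plate controls were DMSO wells with completed reaction for no effect and substrate without enzyme for full effect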
* marks the source's active call; other numbers are inactive results; i = inactive; x = no result given.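 How the source made its calls, unless noted: active means mean inhibition above about 50% in the one-dose retest (limit read from the data); inactive means the rest.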

SMILES	SENP6 inh	SENP7 block	SENP1 inh	SENP8 block-1	SENP8 block-2	SENP8 conf	SENP6 conf	SENP7 conf	Casp3 SENP sel	Luc interf
O=C(O)c1ccc(N/N=C/c2ccc3c(c2)OCO3)cc1	97*	100*	2	98*	-244	99*	100*	103*	98*	98*
Cc1ccc(S(=O)(=O)N2CC3C(=O)C[C@@H](c4ccccc4)N(S(=O)(=O)c4cccc(Cl)c4)C3CC2c2ccccc2)cc1 (some centres undefined)	x	x	2	x	8	x	x	x	x	x
COc1cccc(C(=O)Nc2sc3c(c2C(=O)O)CCCC3)c1	89*	22	-1	84*	-124	36	74*	68*	79*	10
N/C(=N\OC(=O)c1ccc(Br)cc1)c1ccccc1	93*	99*	4	94*	13	81*	96*	102*	97*	53*
CCc1nc2c(OCc3ccc(Cl)cc3)cccn2c1N(C=O)Cc1ccc(OC)cc1	x	x	-7	x	-4	x	x	x	x	x
Clc1nc(-c2ccccn2)nc2scc(-c3ccccc3)c12	87*	46	-1	68*	-295	22	52*	49	41	16
CCOC(=O)c1nn(-c2ccc(C)cc2)c(=O)c2c(N)scc12	22	8	0	3	14	x	x	x	x	x
CC(c1ccco1)N(C(=O)COc1ccc(Cl)cc1)c1ccccn1 (centres undefined)	50*	2	-5	18	-5	30	22	18	53*	51*
CCCn1c(/C=C/c2ccccc2)nc2ccccc21	72*	70*	1	62*	-305	86*	84*	95*	75*	81*
COc1ccc(Cl)cc1C(=O)Nc1nc2ccccc2[nH]1	96*	98*	1	90*	-310	83*	91*	102*	96*	80*
O=C(Nc1cccc(-c2nn[nH]n2)c1)c1ccc(Br)s1	34	28	2	30	5	x	x	x	x	x
CN(Cc1cn(-c2ccccc2)nc1-c1ccc(F)cc1)C(=O)CCC(=O)O	10	5	-1	7	25	x	x	x	x	x
Cc1ccc(Nc2nc3nonc3[nH]c2=O)cc1C	70*	39	-4	48	7	65*	62*	80*	64*	72*
COc1cccc(/C=N/Nc2snc(SC)c2C#N)c1O	99*	96*	-25	96*	-255	95*	98*	100*	94*	79*
Cc1ccc(NC(=O)CCc2c(C)nn(-c3ccc(N4CCCCC4)nn3)c2C)cc1F	56*	31	3	38	-42	61*	53*	77*	38	10
CCC(C)c1ccccc1NC(=O)c1cccc(-n2cnnn2)c1 (centres undefined)	20	1	2	8	9	x	x	x	x	x
O=C(Nc1cccnc1Cl)c1cc2ccccc2o1	70*	63*	4	50	14	60*	61*	89*	81*	72*
CC(=O)N(/N=C1\Sc2ccccc2C1=O)c1cccc(C)c1	92*	93*	-13	94*	-13	-6	84*	58*	11	16
N/C(=N\OC(=O)c1ccccc1)c1ccccn1	96*	98*	2	92*	4	97*	98*	102*	98*	95*
Cc1ccc(C(=O)Nc2nc3c(s2)CCCC3)o1	94*	93*	-1	82*	-54	11	90*	100*	93*	29
O=C(/C(N=Nc1cccc([N+](=O)[O-])c1)=C(/O)c1ccc(Br)cc1)C(F)(F)F	-7	1	5	-10	29	x	x	x	x	x
CC(C)Cc1csc(NC(=O)c2ccc(Cl)cc2)c1C(=O)O	94*	22	3	91*	-64	95*	97*	99*	87*	76*
Cc1[nH][nH]c(=O)c1N=Nc1ccccc1Cl	16	-2	4	-4	33	x	x	x	x	x
CCc1ccc(OCc2ccc(C(=O)O)o2)cc1	90*	86*	1	90*	4	95*	95*	100*	52*	94*
CC1(C(=O)Nc2ccc3c(c2)OCCO3)CCN1Cc1ccc(-c2ccccn2)cc1 (centres undefined)	x	x	2	x	18	x	x	x	x	x
SMILES	SENP6 inh	SENP7 block	SENP1 inh	SENP8 block-1	SENP8 block-2	SENP8 conf	SENP6 conf	SENP7 conf	Casp3 SENP sel	Luc interf
c1ccc(-c2nn[nH]n2)cc1	-13	2	1	5	5	x	x	x	x	x
COc1ccc(-c2coc3cc(O)cc(O)c3c2=O)cc1	42	27	0	32	19	x	x	x	x	x
CCc1cc2cc(C(=O)Nc3ccccc3F)sc2s1	50*	92*	0	34	8	16	58*	98*	80*	5
O=c1[nH]c2ccc(S(=O)(=O)N3CCN(c4ccc(F)cc4)CC3)cc2o1	14	1	4	55*	4	6	6	-7	-6	-2
c1ccc(Nc2ccccc2)cc1	-1	6	1	-4	9	x	x	x	x	x
O=C(CCN1CCCCC1=O)NC1CCCc2c1cnn2-c1ccccc1F (centres undefined)	-4	-1	-1	-1	4	x	x	x	x	x
Cc1ccc(Nc2nc(N)c3ccccc3n2)cc1C	-10	92*	0	93*	-101	94*	96*	101*	94*	96*
CCOc1ccc(NS(=O)(=O)c2ccc(NC(=O)[C@@H]3CCCC[C@@H]3C(=O)O)cc2)cc1	-16	8	1	-1	14	x	x	x	x	x
CCNC(=S)N1CCN(CC)CC1	-6	2	1	-7	21	x	x	x	x	x
CCNc1nc(-c2ccc(Cl)cc2)cs1	85*	62*	1	72*	13	-21	71*	94*	60*	69*
COc1ccc(NC(=O)C2=Cc3cccc(OC)c3OC2)cc1	1	8	0	0	11	x	x	x	x	x
OCC1(Cc2ccc(Cl)cc2)CCN(Cc2ccc(Oc3ncccn3)cc2)CC1	0	5	-1	0	15	x	x	x	x	x
Fc1ccc(/C=N/Nc2ccccn2)cc1	66*	64*	1	46	11	30	42	82*	56*	42

Bioassay records (PubChem BioAssay)
